Reference: ChEMBL document CHEMBL3352149, “Promiscuity and selectivity in covalent enzyme inhibition: a systematic study of electrophilic fragments” (J Med Chem, 2014)

Legend:
Escherichia coli [1] = assay: Inhibition of Escherichia coli MetAP at 25 uM after 20 mins by HPLC analysis
Method in brief: (§1)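 Endpoint assay. Enzyme (50 nM) was preincubated with 25 μM compound for 20 min at 37 °C in 50 mM Tris pH 7.5, 100 mM NaCl, 100 μM CoCl2, 0.075% BSA. MGMM substrate (400 μM) was then added for 15 min (human MetAP-1) or 20 min (E. coli MetAP). Reactions were stopped with TFA. GMM product was quantified by RP-HPLC, UV 214 nm. Triplicate.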

[2] = biological target: Methionine aminopeptidase 1 (Homo sapiens) (UniProt P53582); assay: Inhibition of human MetAP at 25 uM after 20 mins by HPLC analysis; method in brief: as §1
Escherichia coli [3] = assay: Inhibition of wild-type Escherichia coli MurA compound preincubated for 10 mins before substrate addition at 25 uM measured after 15 mins by LC-MS method
Escherichia coli [4] = assay: Inhibition of wild-type Escherichia coli MurB compound preincubated for 10 mins before substrate addition at 25 uM measured after 15 mins by LC-MS method
Method in brief: (§2)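 E. coli wild-type enzyme (4 nM) was preincubated with 25 μM compound for 10 min at 37 °C. Enzymatically generated nucleotide-sugar substrate (~200 μM) plus ATP (~200 μM), or NADPH 200 μM for MurB, was added for 10 min. Reactions were started with amino-acid cosubstrate (MurC–F) or EP-UNAG (MurB), run 15 min at 37 °C, and quenched with formic acid. Product was measured by negative-ESI LC-MS EIC peak area. MgCl2: MurC 10, MurD/E 2, MurF 5 mM; MurB had 5 mM KCl. All in 50 mM NH4HCO3, 0.07% BSA, 1% DMSO; triplicate.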

Escherichia coli [5] = assay: Inhibition of wild-type Escherichia coli MurC compound preincubated for 10 mins before substrate addition at 25 uM measured after 15 mins by LC-MS method; method in brief: as §2
Escherichia coli [6] = assay: Inhibition of wild-type Escherichia coli MurD compound preincubated for 10 mins before substrate addition at 25 uM measured after 15 mins by LC-MS method; method in brief: as §2
Escherichia coli [7] = assay: Inhibition of wild-type Escherichia coli MurE compound preincubated for 10 mins before substrate addition at 25 uM measured after 15 mins by LC-MS method; method in brief: as §2
Escherichia coli [8] = assay: Inhibition of wild-type Escherichia coli MurF compound preincubated for 10 mins before substrate addition at 25 uM measured after 15 mins by LC-MS method; method in brief: as §2
[9] = biological target: Genome polyprotein (dengue virus type 2) (UniProt P12823); assay: Inhibition of Dengue virus serotype 2 NS2B-NS3 protease at 50 uM
[10] = biological target: Genome polyprotein (West Nile virus) (UniProt P06935); assay: Inhibition of West Nile virus NS2B-NS3 protease at 50 uM
Prothrombin (Bos taurus) = Prothrombin (Bos taurus) (UniProt P00735); assay: Inhibition of Bovine thrombin using Boc-Val-Pro-Arg-AMC as substrate compound preincubated at 25 uM for 15 mins by fluorescence assay
Method in brief: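 Bovine thrombin (final 10 nM) was preincubated 15 min with 25 μM compound in 50 mM Tris-HCl pH 7.5, 150 mM NaCl, 0.05% Tween 20. The reaction was started with Boc-Val-Pro-Arg-AMC (50 μM final). Fluorescence (ex 355/em 460 nm) was monitored continuously for 10 min; activity taken as slope (RFU/s). Triplicate.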

[11] = GSH reactivity of the compound assessed as adducts formation by RP-HPLC analysis
Method in brief: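 Fresh aqueous glutathione (10 mM solution) was added to 50 mM Tris-maleate buffer, pH 7.5. The reaction was started with compound from 10 mM DMSO stock (final 250 μM). Mixtures were followed by reversed-phase HPLC on an ODS column with a gradient to 100% B; rate constants are given in l·mol⁻¹·s⁻¹.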

Chain of Genome polyprotein (West Nile virus) (P06935 whole entry): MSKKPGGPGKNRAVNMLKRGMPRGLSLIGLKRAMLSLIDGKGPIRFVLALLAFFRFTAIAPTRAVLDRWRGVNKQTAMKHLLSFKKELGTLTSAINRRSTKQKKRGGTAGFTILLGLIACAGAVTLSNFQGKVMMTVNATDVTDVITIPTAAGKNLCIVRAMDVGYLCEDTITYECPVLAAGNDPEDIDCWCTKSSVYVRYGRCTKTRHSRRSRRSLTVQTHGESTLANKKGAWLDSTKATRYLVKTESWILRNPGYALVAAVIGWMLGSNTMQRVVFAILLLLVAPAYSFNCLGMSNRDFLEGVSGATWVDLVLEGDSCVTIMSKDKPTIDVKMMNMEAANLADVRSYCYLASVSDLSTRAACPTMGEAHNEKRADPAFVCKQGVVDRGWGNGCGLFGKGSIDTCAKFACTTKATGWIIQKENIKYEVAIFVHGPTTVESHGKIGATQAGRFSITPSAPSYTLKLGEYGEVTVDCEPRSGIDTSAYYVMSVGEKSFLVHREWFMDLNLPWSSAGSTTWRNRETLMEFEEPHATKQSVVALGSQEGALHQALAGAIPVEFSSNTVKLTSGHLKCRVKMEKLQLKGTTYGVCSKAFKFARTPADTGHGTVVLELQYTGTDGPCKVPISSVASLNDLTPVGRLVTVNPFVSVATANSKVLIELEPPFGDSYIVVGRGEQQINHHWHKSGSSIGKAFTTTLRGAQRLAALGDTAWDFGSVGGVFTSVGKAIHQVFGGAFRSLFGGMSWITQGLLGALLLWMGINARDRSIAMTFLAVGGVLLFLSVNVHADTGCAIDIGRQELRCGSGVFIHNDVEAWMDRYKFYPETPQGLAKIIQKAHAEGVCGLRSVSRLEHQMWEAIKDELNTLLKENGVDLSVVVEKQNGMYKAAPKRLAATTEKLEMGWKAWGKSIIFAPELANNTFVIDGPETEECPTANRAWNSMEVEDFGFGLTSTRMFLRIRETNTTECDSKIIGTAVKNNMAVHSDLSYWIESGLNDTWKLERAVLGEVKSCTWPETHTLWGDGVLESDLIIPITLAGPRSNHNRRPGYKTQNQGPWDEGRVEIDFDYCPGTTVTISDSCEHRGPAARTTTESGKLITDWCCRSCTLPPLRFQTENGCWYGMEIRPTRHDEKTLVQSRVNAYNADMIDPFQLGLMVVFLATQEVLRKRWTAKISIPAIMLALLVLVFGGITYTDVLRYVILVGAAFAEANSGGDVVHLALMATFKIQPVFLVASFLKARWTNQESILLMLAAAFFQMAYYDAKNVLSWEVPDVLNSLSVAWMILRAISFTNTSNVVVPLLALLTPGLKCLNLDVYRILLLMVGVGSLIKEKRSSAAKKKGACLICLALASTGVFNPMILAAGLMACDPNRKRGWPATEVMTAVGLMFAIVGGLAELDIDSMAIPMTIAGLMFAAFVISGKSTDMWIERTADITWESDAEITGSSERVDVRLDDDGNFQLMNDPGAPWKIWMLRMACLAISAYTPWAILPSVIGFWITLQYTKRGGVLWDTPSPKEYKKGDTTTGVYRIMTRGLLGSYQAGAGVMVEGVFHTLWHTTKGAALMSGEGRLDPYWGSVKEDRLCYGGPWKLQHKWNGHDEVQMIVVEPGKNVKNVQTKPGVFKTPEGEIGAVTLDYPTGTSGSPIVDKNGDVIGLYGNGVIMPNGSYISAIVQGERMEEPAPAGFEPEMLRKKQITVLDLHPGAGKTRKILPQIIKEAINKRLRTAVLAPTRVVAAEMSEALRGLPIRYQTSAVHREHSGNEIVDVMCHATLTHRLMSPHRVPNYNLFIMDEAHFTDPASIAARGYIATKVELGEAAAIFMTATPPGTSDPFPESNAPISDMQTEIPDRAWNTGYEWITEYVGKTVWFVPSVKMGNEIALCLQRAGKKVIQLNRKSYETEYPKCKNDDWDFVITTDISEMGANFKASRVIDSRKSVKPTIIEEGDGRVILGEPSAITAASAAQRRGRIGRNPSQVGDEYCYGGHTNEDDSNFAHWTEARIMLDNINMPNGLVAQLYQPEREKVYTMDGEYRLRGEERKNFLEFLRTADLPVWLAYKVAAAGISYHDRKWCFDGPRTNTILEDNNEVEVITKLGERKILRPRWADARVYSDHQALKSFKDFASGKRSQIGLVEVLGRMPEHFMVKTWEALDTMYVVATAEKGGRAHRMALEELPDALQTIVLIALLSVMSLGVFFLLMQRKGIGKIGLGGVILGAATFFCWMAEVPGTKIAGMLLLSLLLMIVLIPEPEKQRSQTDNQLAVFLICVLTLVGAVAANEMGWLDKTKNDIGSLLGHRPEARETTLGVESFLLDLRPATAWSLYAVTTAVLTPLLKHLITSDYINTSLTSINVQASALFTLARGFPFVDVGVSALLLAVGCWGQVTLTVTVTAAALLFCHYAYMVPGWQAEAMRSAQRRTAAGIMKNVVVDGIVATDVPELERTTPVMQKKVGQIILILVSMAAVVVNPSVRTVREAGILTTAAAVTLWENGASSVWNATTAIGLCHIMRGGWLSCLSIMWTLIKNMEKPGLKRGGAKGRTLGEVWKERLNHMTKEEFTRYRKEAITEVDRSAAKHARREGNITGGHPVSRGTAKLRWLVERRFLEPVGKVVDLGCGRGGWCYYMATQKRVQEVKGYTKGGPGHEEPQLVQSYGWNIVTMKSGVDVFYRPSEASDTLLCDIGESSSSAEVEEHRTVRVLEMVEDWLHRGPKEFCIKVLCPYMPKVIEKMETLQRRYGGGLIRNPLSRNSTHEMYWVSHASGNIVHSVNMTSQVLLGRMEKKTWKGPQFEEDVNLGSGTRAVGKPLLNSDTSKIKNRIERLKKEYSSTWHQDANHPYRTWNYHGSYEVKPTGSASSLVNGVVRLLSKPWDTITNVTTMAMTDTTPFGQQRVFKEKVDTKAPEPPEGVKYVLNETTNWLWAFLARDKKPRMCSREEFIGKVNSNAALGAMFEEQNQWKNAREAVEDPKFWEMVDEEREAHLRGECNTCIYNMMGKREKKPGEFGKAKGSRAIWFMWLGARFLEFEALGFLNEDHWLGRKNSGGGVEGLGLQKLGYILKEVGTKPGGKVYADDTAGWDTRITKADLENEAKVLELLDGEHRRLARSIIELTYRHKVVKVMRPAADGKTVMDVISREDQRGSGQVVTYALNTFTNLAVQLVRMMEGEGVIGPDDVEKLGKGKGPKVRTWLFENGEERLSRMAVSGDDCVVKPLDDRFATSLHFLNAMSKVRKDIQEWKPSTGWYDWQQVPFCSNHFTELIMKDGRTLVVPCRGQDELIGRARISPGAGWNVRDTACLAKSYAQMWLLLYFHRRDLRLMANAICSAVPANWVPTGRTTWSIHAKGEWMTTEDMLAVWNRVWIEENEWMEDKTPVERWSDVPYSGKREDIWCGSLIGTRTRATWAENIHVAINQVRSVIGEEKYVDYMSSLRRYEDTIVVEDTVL

| SMILES | inhibition (Escherichia coli [1]) | inhibition [2] | inhibition (Escherichia coli [3]) | inhibition (Escherichia coli [4]) | inhibition (Escherichia coli [5]) | inhibition (Escherichia coli [6]) | inhibition (Escherichia coli [7]) | inhibition (Escherichia coli [8]) | inhibition [9] | inhibition [10] | inhibition (Prothrombin (Bos taurus)) | Activity [11] |
| --- | --- | --- | --- | --- | --- | --- | --- | --- | --- | --- | --- | --- |
| CNC(=O)C[S+](C)C | < 15% | < 15% | < 15% | < 15% | 14% | < 15% | 20% | < 15% | < 15% | < 15% | < 15% |  |
| CCCCC(N)C(=O)OC (centres undefined) | < 15% | < 15% | < 15% | < 22% | < 15% | 18% | 17% | < 15% | < 15% | < 15% | < 15% | < 0.1 L/mol/s |
| N#CCC(=O)NCCc1ccccc1 | < 15% | < 15% | < 15% | < 15% | < 15% | < 15% | < 15% | < 15% | < 15% | 22% | < 15% | < 0.1 L/mol/s |
| C=CCNC1CCCC1 | < 15% | < 15% | < 15% | 17% | < 15% | < 15% | < 15% | < 15% | < 15% | < 15% | < 15% | < 0.1 L/mol/s |
| C=CCNc1ccc([N+](=O)[O-])cc1 | < 15% | < 15% | < 15% | 20% | < 15% | < 15% | < 15% | < 15% | < 15% | < 15% | < 15% | < 0.1 L/mol/s |
| C=CCNCc1ccccc1 | < 15% | < 15% | < 15% | < 15% | < 15% | < 15% | < 15% | < 15% | < 15% | < 15% | < 15% | < 0.1 L/mol/s |
| C=CCNC | < 15% | < 15% | < 15% | < 15% | < 15% | < 15% | < 15% | < 15% | < 15% | < 15% | < 15% | < 0.1 L/mol/s |
| C[S+](C)CC(=O)NCCc1ccccc1 | < 15% | < 15% | < 15% | < 15% | < 15% | < 15% | < 15% | < 15% | < 15% | < 15% | < 15% |  |
| Cc1ccc(NC(=O)CCl)cc1 | < 15% | < 15% | < 15% | < 15% | < 15% | < 15% | < 15% | < 15% | < 15% | < 15% | < 15% | < 0.1 L/mol/s |
| CCCCC(NC(=O)CC#N)C(=O)OC (centres undefined) | < 15% | < 15% | < 15% | < 15% | < 15% | < 15% | < 15% | < 15% | < 15% | 18% | < 15% | < 0.1 L/mol/s |
| COc1ccc(NC(=O)CC#N)cc1 | < 15% | < 15% | < 15% | < 15% | < 15% | < 15% | 15% | < 15% | < 15% | 16% | < 15% | < 0.1 L/mol/s |
| C[S+](C)CC(=O)Nc1ccc(F)cc1 | < 15% | < 15% | < 15% | < 15% | < 15% | < 15% | 15% | < 15% | < 15% | < 15% | < 15% |  |
| O=C(CCl)Nc1ccc(F)cc1 | < 15% | < 15% | < 15% | < 15% | < 15% | < 15% | < 15% | < 15% | < 15% | < 15% | < 15% | < 0.1 L/mol/s |
| N#CCC(=O)Nc1ccc([N+](=O)[O-])cc1 | < 15% | < 15% | < 15% | < 15% | < 15% | < 15% | < 15% | < 15% | < 15% | < 15% | < 15% | < 0.1 L/mol/s |
| C=CCNC(CCCC)C(=O)OC (centres undefined) | < 15% | < 15% | < 15% | < 15% | < 15% | < 15% | < 15% | < 15% | < 15% | < 15% | < 15% | < 0.1 L/mol/s |
| O=C(CCl)NC1CCCC1 | < 15% | < 15% | < 15% | < 15% | < 15% | < 15% | < 15% | < 15% | < 15% | < 15% | < 15% | < 0.1 L/mol/s |
| N#CCC(=O)NCc1ccccc1 | < 15% | < 15% | < 15% | < 15% | < 15% | < 15% | < 15% | < 15% | < 15% | 18% | < 15% | < 0.1 L/mol/s |
| C=CCNc1ccc(F)cc1 | < 15% | < 15% | < 15% | 17% | < 15% | < 15% | < 15% | < 15% | < 15% | < 15% | < 15% | < 0.1 L/mol/s |
| C[S+](C)CC(=O)NC1CCCC1 | < 15% | < 15% | < 15% | < 15% | < 15% | < 15% | 17% | < 15% | < 15% | < 15% | < 15% |  |
| CNC(=O)CC#N | < 15% | < 15% | < 15% | < 15% | < 15% | < 15% | < 15% | < 15% | < 15% | < 15% | < 15% | < 0.1 L/mol/s |
| O=C(CCl)Nc1ccc([N+](=O)[O-])cc1 | < 15% | < 15% | < 15% | < 15% | < 15% | < 15% | < 15% | < 15% | < 15% | < 15% | < 15% | < 0.1 L/mol/s |
| C[S+](C)CC(=O)NCc1ccccc1 | < 15% | < 15% | < 15% | < 15% | < 15% | < 15% | < 15% | < 15% | < 15% | < 15% | < 15% |  |
